An excerpt weighted towards active compounds, which were near 27% of everything screened.
Cav32 inh: blocks human Cav3.2 T-type calcium channel; O95180; Cav3.2-expressing cells, Fluo-4 calcium fluorescence FDSS; hits give low values; B-score at 10 µM; hit rate 4% among 100,000; AID 449739;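 active = single-dose well whose peak fluorescence ratio is a statistical outlier from its plate by either plate-standardised score or position-corrected B-score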
CYP2C19 inh: blocks human cytochrome P450 2C19; CYP2C19 Supersomes, luciferin-H EGE luminescence, 30 min; inhibition, % at 5 µM; hit rate 21% among 96,000; AID 778;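 active = CYP2C19 inhibition above a set limit at 5 µM in the primary screen, cut at about 50% in these data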;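 note: plate controls were negative control wells for no effect and 2.5 mM tranylcypromine positive control for full effect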
CYP2C19 activ: increases human CYP2C19 enzyme activity. P33261. recombinant CYP2C19, luciferin-H EGE luminescence; hits give high values; 0 = fully inhibited enzyme, 1 = untreated enzyme. activation factor at 5 µM. 96,000 tested, under 10 active. AID 1025;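 active = activation factor of at least 2 at 5 µM in the primary screen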;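 note: 0 = wells with 2.5 mM tranylcypromine and 1 = vehicle-only wells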
CYP2C9 inh: inhibitors of human CYP2C9; P11712; CYP2C9 Supersomes, luciferin-H conversion, luminescence; inhibition, % at 5 µM; hit rate 20% among 96,000;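 active = blocking of liver enzyme CYP2C9 beyond about 50% at 5 µM, limit read from the data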
Rev-RRE block: HIV Rev-RRE protein-RNA interaction inhibition | P05866 | Rev peptide-RRE RNA binding, FRET | inhibition, % at 8 µM | hit rate 0.79% among 97,000 | AID 704;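 active = inhibition above the screen-wide mean plus 3 SD, cut at about 35% in these data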;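 note: 0% = median DMSO wells and 100% = median Neomycin B control wells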
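Test system – labelled RRE RNA duplex and labelled Rev peptide · Reagent – labelled Rev peptide · Doses – one concentration, 8 µM nominal · Incubation – 5 + 15 min at 25 °C · Signal – FRET fluorescence readout · Read-out basis – % inhibition of FRET ratio versus controls · Control set – DMSO wells as 0% and neomycin B wells as 100% inhibition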
CYP2C9 act: CYP2C9 (human) activation. recombinant CYP2C9, luciferin-H conversion, luminescence; hits give high values; factor 1 = untreated enzyme, 0 = blocked. hit rate 1.4% among 96,000. activation factor at 5 µM. P11712. AID 1024;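 active = activation factor of 2 or more for CYP2C9 at a 5 µM dose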;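 note: 0 = sulfaphenazole-blocked wells and 1 = vehicle-only wells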
Numbers without * were called inactive; x = no result given.

SMILES | Cav32 inh | CYP2C19 inh | CYP2C19 activ | CYP2C9 inh | Rev-RRE block | CYP2C9 act
COc1ccc(-c2c(C#N)c(N)nc3c2CCCC3)cc1OC | 1.36 | x | x | x | 4.2 | x
Cc1onc(-c2ccccc2)c1C(=O)N/N=C(\N)COc1ccc(Cl)cc1 | -0.717 | 69.4* | 0.3 | 74.1* | 5.5 | 0.3
N#CC1=C(N)SC2(CCCCC2)SC1c1ccccc1 (stereo unspecified) | 0.33 | 34.9 | 0.7 | 9.4 | -0.2 | 0.9
COc1cc(CC(=O)NCc2ccccn2)cc(OC)c1OC | 0.981 | 14.2 | 0.9 | -7.8 | 4.6 | 1.1
O=C1c2ccccc2C(Nc2ccc(S(=O)(=O)N3CCOCC3)cc2)N1Cc1ccco1 (stereo unspecified) | 2.19 | 19.3 | 0.8 | 59.8* | 9.1 | 0.4
O=C(Nc1ccc(-c2cn3ccsc3n2)cc1)c1ccc(F)c(S(=O)(=O)N2CCOCC2)c1 | 0.821 | 15.3 | 0.8 | 45.5 | 5.2 | 0.5
O=C(NCc1ccc(F)cc1)c1cnn2ccccc12 | 0.819 | 59.5* | 0.4 | 1.5 | 6.9 | 1
O=C(N/N=C/c1ccc([N+](=O)[O-])o1)c1cc(-c2ccncc2)nc2ccccc12 | -1.35 | 53.3* | 0.5 | 90.0* | 2.8 | 0.1
COc1ccccc1CNC(=O)C(NS(=O)(=O)c1ccc2c(c1)oc(=O)n2C)C(C)C (stereo unspecified) | 0.616 | 11.8 | 0.9 | 6.1 | 11.1 | 0.9
COc1ccc(OC)c(C(=O)CSc2nnc(-c3cccs3)n2C)c1 | -0.839 | 97.3* | 0 | 31.9 | 3.5 | 0.7
COc1ccc(Cn2c(N)c(C#N)c3nc4ccccc4nc32)cc1 | x | 19.9 | 0.8 | 26.4 | 14.7 | 0.7
CCCN1C2CCCC1CC(NC(=O)c1cc(OC)c(OC)c(OC)c1)C2 (stereo unspecified) | 0.799 | 1.9 | 1 | 0.3 | 4.1 | 1
O=C(Cc1ccc(-n2c(=S)[nH]c3ccccc3c2=O)cc1)N1CCC(N2CCCCC2)CC1 | -0.222 | -2.4 | 1 | 92.0* | 2.2 | 0.1
Cc1ccc(-c2ccc(CCC(=O)O)n2CC(=O)O)cc1 | 1.54 | 0.4 | 1 | -5.2 | 5.3 | 1.1
O=C(CSCc1ccccc1Cl)NN1C(=O)c2ccccc2C1=O | -0.345 | 49.0 | 0.5 | 51.0* | -2.8 | 0.5
CCn1cc(S(=O)(=O)CC(=O)Nc2cc(C)ccc2C)c2ccccc21 | -0.281 | 95.5* | 0 | -79.8 | -1.1 | 1.8
Cc1ccccc1Oc1ncccc1C(=O)/C(C#N)=C/N(C)C | 1.24 | 34.9 | 0.7 | 0.9 | 5.1 | 1
CCOC(=O)c1c(NC(=O)CSc2nnc(CNc3ccc(OC)cc3)n2C)sc(C)c1C | -6.64* | 31.9 | 0.7 | 76.9* | -1.1 | 0.2
COc1ccccc1CNS(=O)(=O)c1c(C)[nH]c(=O)[nH]c1=O | 0.947 | 15.1 | 0.8 | -11.9 | 6.7 | 1.1
CCOC(=O)CSc1nc2ccccc2c(=O)n1C | 0.992 | x | x | x | 2.2 | x
CCc1nnc(NC(=O)CSc2nc(-c3ccc(OC)cc3)ns2)s1 | -0.0514 | 31.4 | 0.7 | 71.6* | 4.2 | 0.3
CC(=O)c1cccc(NC(=O)C2CC(=O)N(Cc3ccccc3)C2)c1 (stereo unspecified) | 0.0439 | 33.8 | 0.7 | 25.4 | 9.8 | 0.7
CCn1c(=O)cc(SCC(=O)N(C)Cc2ccccc2)c2ccccc21 | 1.25 | 55.5* | 0.4 | -98.0 | 3.6 | 2*
COc1ccc(NC(=O)C2CCCN(S(=O)(=O)c3ccc4c(c3)oc(=O)n4C)C2)cc1OC (stereo unspecified) | 0.377 | 54.8* | 0.5 | 30.6 | 3.9 | 0.7
CN(c1ncc(C(F)(F)F)cc1Cl)n1cc(C(N)=O)c2ccccc2c1=O | 0.00905 | 57.3* | 0.4 | 83.4* | 3.8 | 0.2
SMILES | Cav32 inh | CYP2C19 inh | CYP2C19 activ | CYP2C9 inh | Rev-RRE block | CYP2C9 act
CC(=O)Nc1ccc(S(=O)(=O)N(C)c2ccccc2)cc1 | 0.0011 | 31.3 | 0.7 | 15.6 | x | 0.8
CC1CN(C(=O)C(c2ccccc2)c2ccccc2)CC(C)O1 (stereo unspecified) | -0.207 | 9.9 | 0.9 | 11.3 | 5.6 | 0.9
COc1ccc(NC(=O)N2c3ccccc3CC2C)cc1OC (stereo unspecified) | -0.269 | 44.3 | 0.6 | 65.5* | 7.2 | 0.3
CCOC(=O)c1csc(NC(=O)CSc2nnnn2CC)n1 | 1.33 | 3.9 | 1 | 7.8 | 4.1 | 0.9
CCc1ccc(CNc2ccc3c(c2)ncn3C)cc1 | 1.01 | 69.5* | 0.3 | 20.7 | -1.8 | 0.8
CCCn1c(N)c(C(=O)CSc2nnc(C3CC3)n2Cc2ccccc2)c(=O)[nH]c1=O | -0.275 | 0.3 | 1 | 58.6* | 5.9 | 0.4
C=CCn1c(SCc2nc3c(c(=O)[nH]c(=O)n3CCCC)n2CCC)nnc1-c1ccccc1 | 0.483 | 44.3 | 0.6 | 83.8* | -1.3 | 0.2
CC1CC(C)CN(S(=O)(=O)c2ccc(C(=O)NCc3ccc4c(c3)OCO4)cc2)C1 (stereo unspecified) | -3.33 | -11.6 | 1.1 | 11.6 | -0.1 | 0.9
CC(Oc1ccc(Cl)cc1Cl)C(=O)Nc1ccc(S(=O)(=O)Nc2cnc3ccccc3n2)cc1 (stereo unspecified) | -2.29 | 14.5 | 0.9 | 99.5* | 0.3 | 0
O=C(Nc1cccc(C(F)(F)F)c1)C1CCN(S(=O)(=O)c2cnc[nH]2)CC1 | -0.28 | 54.6* | 0.5 | 82.2* | x | 0.2
Cc1ccccc1NC(=O)c1ccc2c(c1)OCCO2 | 0.539 | -6.9 | 1.1 | -10.7 | 4.0 | 1.1
CC(O)CNc1nc2c(c(=O)n(C)c(=O)n2C)n1Cc1cccc(C(F)(F)F)c1 (stereo unspecified) | 0.125 | 31.7 | 0.7 | 29.1 | 6.0 | 0.7
Nc1cc(-c2cccc(F)c2)nn1S(=O)(=O)c1cccc2nsnc12 | -5.23* | x | x | x | x | x
CCN1C(=O)N(C)[C@@H](c2ccccc2)C(C(=O)OC)=C1C | 0.38 | x | x | x | x | x
CC1CC(C)CN(S(=O)(=O)c2ccc(C(=O)NCCCn3ccnc3)cc2)C1 (stereo unspecified) | 0.592 | 32.5 | 0.7 | 89.5* | x | 0.1
Cc1cccc(S(=O)(=O)C(C#N)c2nc3ccccc3nc2N2CCOCC2)c1 (stereo unspecified) | -1.92 | 29.4 | 0.7 | 56.4* | 7.9 | 0.4
Cc1ccc(SC(C)C(=O)Nc2ncn[nH]2)cc1 (stereo unspecified) | -0.0267 | 24.6 | 0.8 | 28.3 | 5.5 | 0.7
COc1ccc(C2CC(O)(C(C)(C)O)NO2)cc1 (stereo unspecified) | -0.761 | 5.7 | 0.9 | 13.0 | 0.5 | 0.9
CC(C(=O)NC1CCCCCC1)N(c1ccccc1)S(C)(=O)=O (stereo unspecified) | 0.349 | 5.4 | 0.9 | -4.7 | 0.0 | 1
Cc1csc(SCc2nnc(-c3ccc(Cl)cc3)o2)n1 | -3.01 | 62.1* | 0.4 | 23.6 | 7.2 | 0.8
Cc1ccc(CNC(=O)Cn2cccc2C(=O)c2ccccc2)cc1 | -4.89* | 19.0 | 0.8 | -52.4 | -3.8 | 1.5
